From ChEMBL document CHEMBL4152239, “Design, synthesis and structure-activity relationship studies of GPR40 agonists containing amide linker” (Eur J Med Chem, 2018)
One block for each compound: values may come before it. Activity calls are given as the source filed them. No cut-off for these calls is given here.

Tests used:
[1] = biological target: Free fatty acid receptor 1 (Homo sapiens, UniProt O14842); test: Agonist activity at human GPR40 expressed in HEK293 cells assessed as increase in calcium mobilization by Fluo-8 dye based fluorescence assay; type: functional, cell-based
[2] = Half life in human liver microsomes at 0.1 mM in presence of NADPH by LC-MS analysis; type: ADME, microsome
[3] = Half life in mouse liver microsomes at 0.1 mM in presence of NADPH by LC-MS analysis; type: ADME, microsome
[4] = Apparent permeability across apical to basolateral side in human Caco2 cells by LC-MS analysis; type: ADME, cell-based; conditions: caco-2
[5] = Efflux ratio of permeability from […] in human Caco2 cells by LC-MS analysis; type: ADME, cell-based; conditions: caco-2
[6] = Ratio of drug uptake in rat brain to plasma; type: ADME; conditions: read-out: BPR
[7] = AUC (0 to 8 hrs) in ICR mouse at 30 mg/kg, po by LC-MS analysis; type: ADME, organism-based; set-up: dose 30 mg/kg, time < 8 hr, route oral; conditions: in vivo
In short: (§1)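 Male ICR mice, single oral dose of 30mg/kg, n = 3 per compound; vehicle 0.1% Tween-80 in 1% hydropropylcellulose sodium. Plasma sampled over time to derive pharmacokinetic parameters.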

[8] = Half life in ICR mouse at 30 mg/kg, po by LC-MS analysis; type: ADME, organism-based; conditions: in vivo; in short: as §1
[9] = Tmax in ICR mouse at 30 mg/kg, po by LC-MS analysis; type: ADME, organism-based; conditions: in vivo; in short: as §1
[10] = Cmax in ICR mouse at 30 mg/kg, po by LC-MS analysis; type: ADME, organism-based; set-up: dose 30 mg/kg, route oral; conditions: in vivo; in short: as §1
[11] = Ratio of drug uptake in ICR mouse brain to plasma at 30 mg/kg, po measured at 0.75 hrs by LC-MS analysis; type: ADME, organism-based; conditions: read-out: BPR
In short: (§2)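 Male ICR mice (n = 3) were dosed orally at 30 mg/kg and sacrificed at a set time point. The time point depended on the compound: 0.75 h for some and 1 h for others. Total drug in brain and liver was expressed as a ratio to total plasma drug (brain-to-plasma and liver-to-plasma distribution ratios).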

[12] = Ratio of drug uptake in ICR mouse liver to plasma at 30 mg/kg, po measured at 0.75 hrs by LC-MS analysis; type: ADME, organism-based; in short: as §2
[13] = biological target: Free fatty acid receptor 1 (Rattus norvegicus, UniProt Q8K3T4); test: Agonist activity at rat GPR40; type: functional
[14] = biological target: Free fatty acid receptor 1 (Mus musculus, UniProt Q76JU9); test: Agonist activity at mouse GPR40; type: functional
[15] = Ratio of drug uptake in ICR mouse brain to plasma at 30 mg/kg, po measured at 1 hr by LC-MS analysis; type: ADME, organism-based; conditions: read-out: BPR
In short: (§3)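 Male ICR mice received 30mg/kg orally, n = 3. Mice were sacrificed at 0.75 h or 1 h depending on compound. Total drug in brain or liver was divided by plasma drug to give the distribution ratio.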

[16] = Ratio of drug uptake in ICR mouse liver to plasma at 30 mg/kg, po measured at 1 hr by LC-MS analysis; type: ADME, organism-based; in short: as §3
Mus musculus = test: Antidiabetic activity in ICR mouse assessed as reduction in blood glucose AUC (0 to 120 mins) at 100 mg/kg, po dosed 30 minutes prior to glucose challenge by OGTT; type: functional, organism-based
In short: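 ICR mice (n=8) received compound orally before an oral glucose load of 2.5 g/kg. […] Comparison was against vehicle control by Student's t-test.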

Chain of Free fatty acid receptor 1 (Mus musculus, UniProt Q76JU9) (Q76JU9 whole entry): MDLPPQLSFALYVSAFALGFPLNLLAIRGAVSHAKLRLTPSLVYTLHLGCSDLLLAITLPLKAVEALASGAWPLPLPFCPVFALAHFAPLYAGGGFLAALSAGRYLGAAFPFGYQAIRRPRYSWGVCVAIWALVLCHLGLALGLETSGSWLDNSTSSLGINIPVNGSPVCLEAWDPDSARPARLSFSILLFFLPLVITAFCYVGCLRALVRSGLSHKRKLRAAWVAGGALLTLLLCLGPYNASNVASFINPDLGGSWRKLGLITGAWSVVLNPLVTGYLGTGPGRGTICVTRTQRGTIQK
Chain of Free fatty acid receptor 1 (Homo sapiens, UniProt O14842) (O14842 whole entry): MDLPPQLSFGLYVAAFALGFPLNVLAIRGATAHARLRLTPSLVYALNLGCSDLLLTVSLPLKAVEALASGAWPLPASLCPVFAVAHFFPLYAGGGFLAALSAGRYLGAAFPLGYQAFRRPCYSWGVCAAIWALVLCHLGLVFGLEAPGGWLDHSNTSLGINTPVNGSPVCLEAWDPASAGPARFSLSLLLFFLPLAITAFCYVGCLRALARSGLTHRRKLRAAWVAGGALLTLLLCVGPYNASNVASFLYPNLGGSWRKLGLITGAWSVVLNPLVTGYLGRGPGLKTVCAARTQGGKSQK
Chain of Free fatty acid receptor 1 (Rattus norvegicus, UniProt Q8K3T4) (Q8K3T4 whole entry): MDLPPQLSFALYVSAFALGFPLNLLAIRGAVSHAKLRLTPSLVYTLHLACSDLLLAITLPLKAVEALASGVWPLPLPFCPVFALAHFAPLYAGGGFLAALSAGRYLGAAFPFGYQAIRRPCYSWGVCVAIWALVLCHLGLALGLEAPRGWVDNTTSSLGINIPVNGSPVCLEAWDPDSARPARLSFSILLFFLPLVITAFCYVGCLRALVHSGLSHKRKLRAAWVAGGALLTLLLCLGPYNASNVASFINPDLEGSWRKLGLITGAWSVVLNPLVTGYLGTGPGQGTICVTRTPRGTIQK

EC50 [1]: 57 nM
Compound: CC#CC(CC(=O)O)c1ccc(OCc2ccc(C(=O)N3CCc4ccccc4C3)s2)cc1 (stereo not drawn)

EC50 [1]: > 5000 nM
Compound: CC#C[C@H](CC(=O)O)c1ccc(OCc2ccc(C(=O)N3CCN(c4ccc(F)cc4)CC3)s2)cc1

EC50 [1]: 54 nM
Compound: CC#CC(CC(=O)O)c1ccc(OCc2ccc(C(=O)N3CCN(c4ccc(F)cc4)CC3)s2)cc1 (stereo not drawn)

EC50 [1]: 97 nM
Compound: CC#CC(CC(=O)O)c1ccc(OCc2ccc(C(=O)N3CCN(c4cccc(F)c4)CC3)s2)cc1 (stereo not drawn)

EC50 [1]: 211 nM
Compound: CC#CC(CC(=O)O)c1ccc(OCc2ccc(C(=O)N3CCN(c4ccc(C)cc4)CC3)s2)cc1 (stereo not drawn)

EC50 [1]: 94 nM
Compound: CC#CC(CC(=O)O)c1ccc(OCc2ccc(C(=O)N3CCN(c4ccccc4[N+](=O)[O-])CC3)s2)cc1 (stereo not drawn)

EC50 [1]: 187 nM
Compound: CC#CC(CC(=O)O)c1ccc(OCc2ccc(C(=O)N3CCN(c4cccc([N+](=O)[O-])c4)CC3)s2)cc1 (stereo not drawn)

EC50 [1]: > 5000 nM
Compound: CC#CC(CC(=O)O)c1ccc(OCc2ccc(C(=O)N3CCN(c4ccncc4)CC3)s2)cc1 (stereo not drawn)

EC50 [1]: 133 nM
Compound: CC#CC(CC(=O)O)c1ccc(OCc2ccc(C(=O)N3CCN(c4ccc(Cl)cc4)CC3)s2)cc1 (stereo not drawn)

EC50 [1]: 155 nM
Compound: CC#CC(CC(=O)O)c1ccc(OCc2ccc(C(=O)N3CCN(Cc4ccccc4)CC3)s2)cc1 (stereo not drawn)

EC50 [1]: 72 nM
half-life at 100 µM [2]: 105 min
half-life at 100 µM [3]: 55 min
Compound: CC#CC(CC(=O)O)c1ccc(OCc2ccc(C(=O)N3CCN(c4ccccc4)CC3)s2)cc1 (stereo not drawn)

EC50 [1]: 138 nM
Compound: CC#CC(CC(=O)O)c1ccc(OCc2ccc(C(=O)N3CCN(c4ccccn4)CC3)s2)cc1 (stereo not drawn)

EC50 [1]: 47 nM
half-life at 100 µM [2]: 64 min
half-life at 100 µM [3]: 120 min
Papp A→B [4]: 20.6 ×10⁻⁶ cm/s
Ratio [5]: 0.8
EC50 [13]: 25 nM
EC50 [14]: 31 nM
AUC(0-t) at 8 h [7]: 28400 ng·h/mL
half-life [8]: 228 min
Tmax [9]: 48 min
Cmax [10]: 13300 ng/mL
Kp at 1 h [15]: 0.018
Kp at 1 h [16]: 15.1
Compound: CC#C[C@@H](CC(=O)O)c1ccc(OCc2ccc(C(=O)N3CCN(c4ccc(F)cc4)CC3)s2)cc1

EC50 [1]: 113 nM
Compound: CC#CC(CC(=O)O)c1ccc(OCc2ccc(C(=O)N3CCN(c4ccccc4F)CC3)s2)cc1 (stereo not drawn)

EC50 [1]: 1140 nM
Compound: CC#CC(CC(=O)O)c1ccc(OCc2ccc(C(=O)N3CCN(c4cccnc4)CC3)s2)cc1 (stereo not drawn)

EC50 [1]: > 5000 nM
Compound: CC#CC(CC(=O)O)c1ccc(OCc2ccc(C(=O)N3CCN(C)CC3)s2)cc1 (stereo not drawn)

EC50 [1]: 289 nM
Compound: CC#CC(CC(=O)O)c1ccc(OCc2ccc(C(=O)N3CCN(c4ccc(OC)cc4)CC3)s2)cc1 (stereo not drawn)

The remaining lines, values behind:

Compound: CC#CC(CC(=O)O)c1ccc(OCc2ccc(C(=O)N3CCC4(C=Cc5ccccc54)CC3)cc2)cc1 (stereo not drawn)
EC50 [1]: 179 nM
half-life at 100 µM [2]: 9 min
half-life at 100 µM [3]: 6 min
Papp A→B [4]: 10.9 ×10⁻⁶ cm/s
Ratio [5]: 0.3

Compound: CC#CC(CC(=O)O)c1ccc(OCc2ccc(C(=O)N3CCN(c4ccc(C(C)(C)C)cc4)CC3)s2)cc1 (stereo not drawn)
EC50 [1]: 417 nM

Compound: CC#CC(CC(=O)O)c1ccc(OCc2ccc(C(=O)N3CCc4ccccc4C3)o2)cc1 (stereo not drawn)
EC50 [1]: 50 nM

Compound: CC#CC(CC(=O)O)c1ccc(OCc2ccc(C(=O)N3CCc4ccccc4C3)cc2)cc1 (stereo not drawn)
EC50 [1]: 106 nM

Compound: Cc1cc(Cl)ccc1-c1cccc(COc2ccc([C@H](CC(=O)O)c3nccn3C)cc2)c1
Kp [6]: 0.04

Compound: CC#CC(CC(=O)O)c1ccc(OCc2ccc(C(=O)N3CCC4(C=Cc5ccccc54)CC3)s2)cc1 (stereo not drawn)
EC50 [1]: 172 nM
half-life at 100 µM [2]: 25 min
half-life at 100 µM [3]: 7 min
Papp A→B [4]: 19.3 ×10⁻⁶ cm/s
Ratio [5]: 0.3

Compound: CC#CC(CC(=O)O)c1ccc(OCc2ccc(C(=O)N3CCN(c4ccc([N+](=O)[O-])cc4)CC3)s2)cc1 (stereo not drawn)
EC50 [1]: 231 nM

Compound: CC#C[C@@H](CC(=O)O)c1ccc(OCc2ccc(CN3CCC4(C=Cc5ccccc54)CC3)cc2)cc1 [LY2881835]
EC50 [1]: 134 nM
half-life at 100 µM [2]: 18 min
half-life at 100 µM [3]: 2 min
Papp A→B [4]: 15 ×10⁻⁶ cm/s
Ratio [5]: 0.4
AUC(0-t) at 8 h [7]: 5150 ng·h/mL
half-life [8]: 78 min
Tmax [9]: 42 min
Cmax [10]: 2850 ng/mL
Kp at 0.75 h [11]: 0.14
Kp at 0.75 h [12]: 2.5

Compound: CC#CC(CC(=O)O)c1ccc(OCc2ccc(C(=O)NC3CCCc4ccccc43)cc2)cc1 (stereo not drawn)
EC50 [1]: 42 nM

Compound: CC#CC(CC(=O)O)c1ccc(OCc2cnc(C(=O)NC3CCCc4ccccc43)s2)cc1 (stereo not drawn)
EC50 [1]: 144 nM

Compound: CC#CC(CC(=O)O)c1ccc(OCc2cnc(C(=O)N3CCc4ccccc4C3)s2)cc1 (stereo not drawn)
EC50 [1]: 531 nM

Compound: CC#C[C@@H](CC(=O)O)c1ccc(OCc2ccc(C(=O)N[C@H]3CCCc4ccccc43)cc2)cc1
EC50 [1]: 39 nM
half-life at 100 µM [2]: 214 min
half-life at 100 µM [3]: 27 min
Papp A→B [4]: 15.2 ×10⁻⁶ cm/s
Ratio [5]: 1.2
EC50 [13]: 28 nM
EC50 [14]: 42 nM
AUC(0-t) at 8 h [7]: 3760 ng·h/mL
half-life [8]: 180 min
Tmax [9]: 15 min
Cmax [10]: 3770 ng/mL
Kp at 0.75 h [11]: 0.006
Kp at 0.75 h [12]: 0.9

Compound: Cc1nc(-c2ccc(C(F)(F)F)cc2)sc1COc1ccc([C@H](CC(=O)O)c2ccon2)cc1
Kp [6]: 0.02

Compound: O=C(O)CC(c1ccc(OCc2ccc(C(=O)N3CCN(c4ccc(F)cc4)CC3)s2)cc1)C1CC1 (stereo not drawn)
EC50 [1]: > 1670 nM

Compound: CC#C[C@@H](CC(=O)O)c1ccc(OCc2ccc(C(=O)N[C@@H]3CCCc4ccccc43)cc2)cc1
EC50 [1]: 20 nM
half-life at 100 µM [2]: 387 min
half-life at 100 µM [3]: 74 min
Papp A→B [4]: 18.8 ×10⁻⁶ cm/s
Ratio [5]: 0.9
EC50 [13]: 14 nM
EC50 [14]: 23 nM
AUC(0-t) at 8 h [7]: 80000 ng·h/mL
half-life [8]: 318 min
Tmax [9]: 72 min
Cmax [10]: 15400 ng/mL
Kp at 1 h [15]: 0.011
Kp at 1 h [16]: 0.3
Activity (Mus musculus): Active

Compound: O=C(O)CCc1ccc(OCc2ccc(C(=O)N3CCN(c4ccc(F)cc4)CC3)s2)cc1
EC50 [1]: 610 nM

Compound: CC#CC(CC(=O)O)c1ccc(OCc2cnc(C(=O)N3CCN(c4ccc(F)cc4)CC3)s2)cc1 (stereo not drawn)
EC50 [1]: 203 nM

Compound: CC#CC(CC(=O)O)c1ccc(OCc2ccc(C(=O)NC3CCCc4ccccc43)o2)cc1 (stereo not drawn)
EC50 [1]: 133 nM

Compound: CC#CC(CC(=O)O)c1ccc(OCc2ccc(C(=O)NC3CCCc4ccccc43)s2)cc1 (stereo not drawn)
EC50 [1]: 109 nM

Compound: O=C(O)CC1COc2cc(OCc3ccc(C(=O)N4CCN(c5ccc(F)cc5)CC4)s3)ccc21 (stereo not drawn)
EC50 [1]: > 1670 nM

Compound: CC#CC(CC(=O)O)c1ccc(OCc2ccc(C(=O)N3CCN(C4CCCCC4)CC3)s2)cc1 (stereo not drawn)
EC50 [1]: 820 nM

Compound: CC#CC(CC(=O)O)c1ccc(OCc2ccc(C(=O)N3CCCc4ccccc43)s2)cc1 (stereo not drawn)
EC50 [1]: 80 nM

Compound: CC#CC(CC(=O)O)c1ccc(OCc2ccc(C(=O)N3CCN(c4ccc(F)cc4)CC3)o2)cc1 (stereo not drawn)
EC50 [1]: 308 nM

Compound: CC#CC(CC(=O)O)c1ccc(OCc2ccc(C(=O)N3CCN(c4ccc(F)cc4)CC3)cc2)cc1 (stereo not drawn)
EC50 [1]: 114 nM
